This is an account of results in ChEMBL document CHEMBL3232871, “Synthesis and structure-activity analysis of diphenylpyrazolodiazene inhibitors of the HIV-1 Nef virulence factor” (Bioorg Med Chem Lett, 2014).

One data set concerns TZM-bl. Description: Inhibition of HIV protein Nef in TZM-bl cells assessed decrease in HIV infectivity at 3 uM after 48 hrs by TZM-bl HIV infectivity assay. The conditions noted are these: Human immunodeficiency virus. The data set is classed as cell-based. A digest of the protocol: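 TZM-bl reporter cells (HIV-1 LTR-driven luciferase) received compound at 3 μM and were then infected with wild-type HIV-1 NL4-3. Luciferase was read 48 h later. Signal from cells infected with Nef-defective HIV was subtracted, and values are mean percent of untreated-cell control ± SEM.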

Data set [1] is described as follows: Cytotoxicity against human TZM-bl cells by Cell Titer Blue cell viability assay. Type of data set: cell-based. An outline of the steps:
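Viability of TZM-bl reporter cells was measured by Cell Titer Blue at the same compound concentration used in the HIV-1 infectivity assay (3 μM).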
(Alamar Blue is a resazurin reagent that responds to reducing activity.)

The structures appear in SMILES notation. The source made the active and inactive calls. The calls are words filed in the database; no cut-off is given here.

Turning to `Oc1[nH]nc(-c2ccccc2)c1/N=N/c1ccccc1`, in the data set with TZM-bl, the “Nef inhibition activity call (active/inactive)” value was “inactive”. In addition, the Activity entry in data set [1] is given as “Non-toxic”.
Take `NC(=S)n1nc(-c2ccc([N+](=O)[O-])cc2)c(/N=N/c2cccc(F)c2)c1O`: the Activity result in data set [1] is reported as “Non-toxic”.
With `NC(=S)n1nc(-c2ccc([N+](=O)[O-])cc2)c(/N=N/c2cncc(Cl)c2)c1O`, the “Nef inhibition activity call (active/inactive)” value in the data set on TZM-bl was “Active”. Also, the Activity entry in data set [1] is “Non-toxic”.
The corresponding values for `NC(=S)n1nc(-c2ccc([N+](=O)[O-])cc2)c(/N=N/c2cccnc2)c1O` are “Active” and “Non-toxic”.
In the case of `NC(=O)n1nc(-c2ccc([N+](=O)[O-])cc2)c(/N=N/c2ccc(Cl)cc2)c1O`, the Activity entry in data set [1] is reported as “Non-toxic”.
Consider `Oc1[nH]nc(-c2ccc(F)cc2)c1/N=N/c1cncc(Cl)c1`, for which the “Nef inhibition activity call (active/inactive)” value in the data set with TZM-bl is “inactive”. Further, the Activity result in data set [1] is reported as “Non-toxic”.
`NC(=O)n1nc(-c2ccc([N+](=O)[O-])cc2)c(/N=N/c2cccnc2)c1O`: the Activity entry in data set [1] is on record as “Non-toxic”.
The same measure, in the same setting: with `NC(=S)n1nc(-c2ccc([N+](=O)[O-])cc2)c(/N=N/c2ccccc2F)c1O` the entry was “Non-toxic”.
For the compound `NC(=S)n1nc(-c2ccccc2)c(/N=N/c2cccc(Cl)c2)c1O`, the “Nef inhibition activity call (active/inactive)” value in the data set on TZM-bl is “inactive”. In data set [1], the Activity result is reported as “Non-toxic”.
The corresponding values for `NC(=O)n1nc(-c2ccc(F)cc2)c(/N=N/c2cccc(Cl)c2)c1O` are “Active” and “Non-toxic”.
Consider `NC(=O)n1nc(-c2ccc(F)cc2)c(/N=N/c2cccnc2)c1O`, for which the Activity entry in data set [1] is given as “Non-toxic”.
`COc1ccccc1/N=N/c1c(-c2ccc([N+](=O)[O-])cc2)nn(C(N)=S)c1O`: the “Nef inhibition activity call (active/inactive)” value with TZM-bl is “inactive”. Moreover, the Activity result in data set [1] was “Non-toxic”.
The corresponding values for `NC(=S)n1nc(-c2ccc(C(F)(F)F)cc2)c(/N=N/c2cccc(Cl)c2)c1O` are “Active” and “Non-toxic”.
`COc1cccc(/N=N/c2c(-c3ccc([N+](=O)[O-])cc3)nn(C(N)=S)c2O)c1`: the “Nef inhibition activity call (active/inactive)” value in the data set with TZM-bl was “inactive”. In addition, the Activity entry in data set [1] is “Non-toxic”.
On to `NC(=S)n1nc(-c2ccc([N+](=O)[O-])cc2)c(/N=N/c2ccccc2Cl)c1O`, for which the “Nef inhibition activity call (active/inactive)” value in the data set with TZM-bl is “inactive”. Besides, in data set [1], the Activity entry was “Non-toxic”.
As to `NC(=S)n1nc(-c2ccc([N+](=O)[O-])cc2)c(/N=N/c2ccc(F)cc2)c1O`, in data set [1], the Activity entry is “Non-toxic”.
On the same count and under the same terms, in the case of `Oc1[nH]nc(-c2ccc(F)cc2)c1/N=N/c1cccnc1` it was “Non-toxic”; in that of `NC(=S)n1nc(-c2ccc([N+](=O)[O-])cc2)c(/N=N/c2cccc(Cl)c2)c1O`, “Non-toxic”.
In the case of `COc1ccc(-c2nn(C(N)=S)c(O)c2/N=N/c2cccc(Cl)c2)cc1`, the “Nef inhibition activity call (active/inactive)” value in the data set with TZM-bl was “inactive”. In addition, in data set [1], the Activity result was “Non-toxic”.
In the case of `NC(=O)n1nc(-c2ccc([N+](=O)[O-])cc2)c(/N=N/c2cncc(Cl)c2)c1O`, in data set [1], the Activity entry is given as “Non-toxic”.
Take `COc1ccc(/N=N/c2c(-c3ccc([N+](=O)[O-])cc3)n[nH]c2O)cc1`: in the data set on TZM-bl, the “Nef inhibition activity call (active/inactive)” value was “Active”. In addition, in data set [1], the Activity result is “Non-toxic”.
The like results for `NC(=S)n1nc(-c2ccc([N+](=O)[O-])cc2)c(/N=N/c2ccc(Cl)cc2)c1O` were, in that order, “Active” and “Non-toxic”.
As to `NC(=O)n1nc(-c2ccc(F)cc2)c(/N=N/c2cncc(Cl)c2)c1O`, the Activity entry in data set [1] was “Non-toxic”.
`NC(=O)n1nc(-c2ccc([N+](=O)[O-])cc2)c(/N=N/c2cccc(Cl)c2)c1O`: the “Nef inhibition activity call (active/inactive)” value with TZM-bl was “inactive”. Moreover, the Activity result in data set [1] was “Non-toxic”.
